In brackets after ≈: the same amount, converted by molar mass. Activity calls are given as the source filed them. The rule behind the calls is not given here.
Columns and labels:
Nakaseomyces glabratus [1] = test: Antifungal activity against Candida glabrata isolate 4205 after 48 hrs by broth microdilution method; type: functional; details: isolate 4205, 48 h
Procedure, shortened: (§1)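 CLSI broth microdilution with final drug concentrations […], incubated at 35°C and read spectrophotometrically at 490 nm at 24 and 48 h. MIC is the first concentration giving 50% turbidity reduction versus control, or 90% for amphotericin B. Run in quintuplicate.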

Nakaseomyces glabratus [2] = test: (§2) Antifungal activity against 1.04 x 10^8 CFU Candida glabrata isolate 4293 infected in CD1 mouse assessed as inhibition of regrowth in fungal burden in kidney at 1 mg/kg/day, ip administered from day 1 to day 2 post viral challenge measured on day 7 postinfection; type: functional, organism-based
Procedure, shortened: (§3)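 Male CD1 mice (25 g) made neutropenic with cyclophosphamide 200 mg/kg/day ip on days −4, +1 and +4 postinfection. Infected iv with C. glabrata 4293 in 0.2 ml. Treatment began 24 h postchallenge, with 1 mg/kg/day ip in 0.2 ml. Sacrifice on day 3 or day 7. Kidney pairs homogenized; diluted and undiluted aliquots plated on Sabouraud dextrose agar for CFU. Medians reported; 7–8 mice per group.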

Nakaseomyces glabratus [3] = test: Antifungal activity against Candida glabrata isolate 4370 after 48 hrs by broth microdilution method; type: functional; procedure, shortened: as §1
Nakaseomyces glabratus [4] = test: Antifungal activity against 1.04 x 10^8 CFU Candida glabrata isolate 4293 infected in CD1 mouse assessed as reduction in fungal burden per kidney pair at 1 mg/kg/day, ip administered from day 1 to day 2 post viral challenge measured on day 3 postinfection; type: functional, organism-based; procedure, shortened: as §3
Nakaseomyces glabratus [5] = test: (§4) Antifungal activity against 2.44 x 10^8 CFU Candida glabrata isolate 4293 infected in CD1 mouse assessed as reduction in […] per kidney pair at 1 mg/kg/day, ip administered from day 1 to day 2 followed by PEG-200 infusion from day 3 to day 6 […] measured on day 7 postinfection relative to control; type: functional, organism-based; procedure, shortened: as §3
Nakaseomyces glabratus [6] = test: Antifungal activity against Candida glabrata isolate 4198 after 48 hrs by broth microdilution method; type: functional; procedure, shortened: as §1
Nakaseomyces glabratus [7] = test: as §4, with “1.04” for “2.44”; type: functional, organism-based; procedure, shortened: as §3
Nakaseomyces glabratus [8] = test: Antifungal activity against Candida glabrata isolate 4293 after 48 hrs by broth microdilution method; type: functional; procedure, shortened: as §1
Nakaseomyces glabratus [9] = test: (§5) Antifungal activity against 2.44 x 10^8 CFU Candida glabrata isolate 4293 infected in CD1 mouse assessed as inhibition of regrowth in fungal burden in kidney at 1 mg/kg/day, ip administered from day 1 to day 2 post viral challenge measured on day 7 postinfection; type: functional, organism-based; procedure, shortened: as §3
Nakaseomyces glabratus [10] = test: as §2, with “day 2 followed by PEG-200 infusion from day 3 to day 6 post viral” for “day 2 post viral”; type: functional, organism-based; procedure, shortened: as §3
Nakaseomyces glabratus [11] = test: Antifungal activity against 2.44 x 10^8 CFU Candida glabrata isolate 4293 infected in CD1 mouse assessed as reduction in fungal burden per kidney pair at 1 mg/kg/day, ip administered from day 1 to day 2 post viral challenge measured on day 3 postinfection; type: functional, organism-based; procedure, shortened: as §3
Candida parapsilosis [12] = test: Antifungal activity against Candida parapsilosis ATCC 22019 after 48 hrs by broth microdilution method; type: functional; details: Lodderomyces parapsilosis, ATCC 22019, 48 h; procedure, shortened: as §1
Nakaseomyces glabratus [13] = test: as §5, with “day 2 followed by PEG-200 infusion from day 3 to day 6 post viral” for “day 2 post viral”; type: functional, organism-based; procedure, shortened: as §3
Candida parapsilosis [14] = test: Antifungal activity against Candida parapsilosis ATCC 22019 after 24 hrs by broth microdilution method; type: functional; details: Lodderomyces parapsilosis, ATCC 22019, 24 h
Procedure, shortened: (§6)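 CLSI broth microdilution, final drug concentrations 0.0078–8 µg/ml. Incubated at 35°C and read at 24 and 48 h by OD490. MIC is the first concentration giving 50% (azole, echinocandin) or 90% (polyene) less turbidity than the drug-free control. Quintuplicate.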

Nakaseomyces glabratus [15] = test: Antifungal activity against 1.04 x 10^8 CFU Candida glabrata isolate 4293 infected in CD1 mouse assessed as inhibition of regrowth in fungal burden in kidney at 1 mg/kg/day, ip administered from day 1 to day 2 post viral challenge measured on day 3 postinfection; type: functional, organism-based; procedure, shortened: as §3
Nakaseomyces glabratus [16] = test: Antifungal activity against Candida glabrata isolate 4198 after 24 hrs by broth microdilution method; type: functional; procedure, shortened: as §1
Nakaseomyces glabratus [17] = test: Antifungal activity against Candida glabrata isolate 4205 after 24 hrs by broth microdilution method; type: functional; details: isolate 4205, 24 h; procedure, shortened: as §1
Nakaseomyces glabratus [18] = test: Antifungal activity against Candida glabrata isolate 4370 after 24 hrs by broth microdilution method; type: functional; procedure, shortened: as §1
Nakaseomyces glabratus [19] = test: Antifungal activity against Candida glabrata isolate 4293 after 24 hrs by broth microdilution method; type: functional; procedure, shortened: as §6
Nakaseomyces glabratus [20] = test: Antifungal activity against 2.44 x 10^8 CFU Candida glabrata isolate 4293 infected in CD1 mouse assessed as inhibition of regrowth in fungal burden in kidney at 1 mg/kg/day, ip administered from day 1 to day 2 post viral challenge measured on day 3 postinfection; type: functional, organism-based; procedure, shortened: as §3

SMILES	MIC (Nakaseomyces glabratus [1])	Activity (Nakaseomyces glabratus [2])	MIC (Nakaseomyces glabratus [3])	Activity (Nakaseomyces glabratus [4])	Activity (Nakaseomyces glabratus [5])	MIC (Nakaseomyces glabratus [6])	Activity (Nakaseomyces glabratus [7])	MIC (Nakaseomyces glabratus [8])	Activity (Nakaseomyces glabratus [9])	Activity (Nakaseomyces glabratus [10])	Activity (Nakaseomyces glabratus [11])	MIC (Candida parapsilosis [12])	Activity (Nakaseomyces glabratus [13])	MIC (Candida parapsilosis [14])	Activity (Nakaseomyces glabratus [15])	MIC (Nakaseomyces glabratus [16])	MIC (Nakaseomyces glabratus [17])	MIC (Nakaseomyces glabratus [18])	MIC (Nakaseomyces glabratus [19])	Activity (Nakaseomyces glabratus [20])
C[C@@H]1[C@H](O)[C@@H](C)/C=C/C=C/C=C/C=C/C=C/C=C/C=C/[C@H](O[C@@H]2O[C@H](C)[C@@H](O)[C@H](N)[C@@H]2O)C[C@@H]2O[C@](O)(C[C@@H](O)C[C@@H](O)[C@H](O)CC[C@@H](O)C[C@@H](O)CC(=O)O[C@H]1C)C[C@H](O)[C@H]2C(=O)O [AMPHOTERICIN B]	0.5 µg/mL (≈ 0.541 µM)	inactive	1 µg/mL (≈ 1.08 µM)	inactive	Active	0.5 µg/mL (≈ 0.541 µM)	Active	0.5 µg/mL (≈ 0.541 µM)	inactive	inactive	inactive	1 µg/mL (≈ 1.08 µM)	inactive							
CC[C@H](C)C[C@H](C)CCCCCCCCC(=O)N[C@H]1C[C@@H](O)[C@@H](NCCN)NC(=O)[C@@H]2[C@@H](O)CCN2C(=O)[C@H]([C@H](O)CCN)NC(=O)[C@H]([C@H](O)[C@@H](O)c2ccc(O)cc2)NC(=O)[C@@H]2C[C@@H](O)CN2C(=O)[C@H]([C@@H](C)O)NC1=O [CASPOFUNGIN]		Active		inactive	Active		Active		Active		inactive			0.25 µg/mL (≈ 0.229 µM)	Active	0.25 µg/mL (≈ 0.229 µM)	0.25 µg/mL (≈ 0.229 µM)	0.125 µg/mL (≈ 0.114 µM)	≤ 0.03 µg/mL	Active

Reference: ChEMBL document CHEMBL1151473, “Posaconazole activity against Candida glabrata after exposure to caspofungin or amphotericin B” (2008)
